OX1R antag-1: antagonists of human orexin 1 receptor (OX1R); O43613; OX1R-expressing cells, FRET antagonist read-out; inhibition, % at 6.6 µM; 330,000 tested, 1.8% active; AID 485270; in the data active means inhibition mostly above about 38%, no sharp cut-off; inactive means mostly below about 40%;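 further: 0% = agonist challenge alone and 100% = reference antagonist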
CHO parental Ca: counter-screen: ATP calcium response change in parental CHO cells; parental CHO-K1, ATP-induced calcium, Fluo-8 fluorescence; inhibition, % at 5.6 µM; 330,000 tested, 0.63% active; AID 463079;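 active means inhibition above that plate's mean sample inhibition plus 3 SD, cut at about 26% in these data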;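 further: 0% = ATP-challenged DMSO wells and 100% = DMSO wells without ATP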
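Test system: parental CHO cells; detection: calcium-sensitive Fluo-8 fluorescence; evaluation: percent inhibition of calcium signal; also added: ATP as calcium-mobilizing challenge; repeats: one well per compound; control set: ATP-challenged DMSO wells low, unchallenged DMSO wells high; compound: single nominal dose of 5.6 µM per compound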
TAAR1 ag: agonists of human TAAR1; Q96RJ0; CHO RD-HGA16 TAAR1, Fluo-8 calcium fluorescence; vehicle wells 0%, saturating PEA agonist 100%; activation, % at 3 µM; 360,000 tested, 0.99% active; AID 624467;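 active means activation above the mean activation of all test compounds in the run plus 3 SD, cut at about 38% in these data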
Target sequence (Q96RJ0 whole entry, looked up): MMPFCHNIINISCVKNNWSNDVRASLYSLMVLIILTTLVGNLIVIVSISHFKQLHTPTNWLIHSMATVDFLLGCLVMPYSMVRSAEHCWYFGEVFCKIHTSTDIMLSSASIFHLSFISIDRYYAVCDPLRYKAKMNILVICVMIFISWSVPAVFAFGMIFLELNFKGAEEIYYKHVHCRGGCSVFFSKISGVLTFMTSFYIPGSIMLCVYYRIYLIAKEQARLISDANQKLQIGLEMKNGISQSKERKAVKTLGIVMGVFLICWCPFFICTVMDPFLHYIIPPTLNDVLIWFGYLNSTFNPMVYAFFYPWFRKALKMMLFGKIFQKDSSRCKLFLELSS
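Assay system – CHO-derived RD-HGA16 cells with stable Gα16 and human TAAR1 · Compound dosing – one-point dosing at 3 µM (nominal) · Incubation – 17-24 h seeding, 75 min 37 °C dye, 30 min RT · Measured by – kinetic Fluo-8 calcium fluorescence · Control set – DMSO vehicle as 0%, PEA at EC100 as 100% · Repeats – single well for each compound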
GPR7 antag: blocks human GPR7 receptor signaling | P48145 | GPR7-expressing cells, fluorescence antagonist assay | inhibition, % at 4.4 µM | 290,000 tested, 1.1% active | AID 1861; in the data active means inhibition above about 16%, passing the limit was not always enough;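 further: cells stimulated with the agonist NPW; 0% = agonist with vehicle and 100% = vehicle without agonist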
Target sequence (P48145 whole entry, looked up): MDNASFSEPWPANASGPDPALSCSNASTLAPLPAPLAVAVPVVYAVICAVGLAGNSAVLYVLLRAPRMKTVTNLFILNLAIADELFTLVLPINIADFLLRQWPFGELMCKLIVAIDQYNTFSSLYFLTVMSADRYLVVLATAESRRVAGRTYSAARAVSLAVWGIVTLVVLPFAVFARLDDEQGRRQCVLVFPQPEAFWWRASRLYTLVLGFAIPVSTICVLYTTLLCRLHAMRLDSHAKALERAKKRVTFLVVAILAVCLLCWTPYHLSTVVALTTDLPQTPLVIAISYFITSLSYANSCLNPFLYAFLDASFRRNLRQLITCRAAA
OX1R antag-2: antagonists of human orexin 1 receptor; CHO/OX1R cells, Fluo-8 calcium fluorescence, orexin A; inhibition, % at 5 µM; 330,000 tested, 0.43% active;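 active means inhibition above its plate's threshold, mean inhibition of all tested compounds on the plate plus 3 SD, cut at about 37% in these data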;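 further: 0% = orexin A challenge wells and 100% = SB-334867-A antagonist wells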
TAAR1 antagonist: human TAAR1 antagonism | CHO RD-HGA16 TAAR1, Fluo-8 calcium fluorescence, antagonist | inhibition, % at 3 µM | 360,000 tested, 1.5% active;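 active means inhibition above a per-plate cutoff, the mean inhibition of test compounds on that plate plus 3 SD, cut at about 49% in these data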;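 further: 0% = DMSO plus EC80 beta-PEA response and 100% = DMSO alone without agonist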
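test system = CHO RD-HGA16 cells bearing hTAAR1 | replication = singlicate | controls = DMSO-only wells and EC80 β-PEA-stimulated wells | reagent = EC80 β-phenethylamine stimulus | read-out basis = percent inhibition of PEA-evoked calcium signal, max/basal emission ratio | schedule = seeding 17-24 h prior, 75-min 37 °C, 30-min RT dye loading | signal = kinetic Fluo-8 calcium fluorescence measurement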
* hit, by the source's call; / = not tested or not shown. A selection: hits, their analogues and other compounds. The true share with any hit is near 4.6%.

SMILES	OX1R antag-1	CHO parental Ca	TAAR1 ag	GPR7 antag	OX1R antag-2	TAAR1 antagonist
Cc1cc(/C=N/n2cnnc2)c(C)n1-c1ccc(OCc2ccccc2F)cc1	23	56*	14	9	20	29
CCCC1=NN2C(=N)/C(=C\c3cc(C)n(-c4cc(C)cc(C)c4)c3C)C(=O)N=C2S1	26	-13	42*	-8	-24	53*
Cn1cccc1/C=C1\SC(=O)N(CC(=O)Nc2ccc(Cl)cc2)C1=O	3	-11	28	-7	-16	55*
CSc1nc2nccc(-c3ccc4c(c3)OCO4)n2n1	12	-2	1	-10	10	-33
CC(=O)c1ccc(NC(=O)Nc2ccc(NS(=O)(=O)c3ccc(C)cc3)cc2)cc1	10	-3	6	11	24	56*
Fc1ccccc1NC(=S)NCCc1ccccc1	19	3	56*	-2	-5	6
N#CCc1cccnc1Sc1ccc(Cl)cc1	16	-8	-1	/	-11	10
CC(C)(C)N=C1C([N+](=O)[O-])=CC=C2C1=NC1(CCCCC1)N2O	16	-1	0	-2	-20	-17
O=C(NCCCCc1ccccc1)c1cccc(NC(=O)c2ccccc2)c1	/	/	5	/	/	41
Cc1ccc(N(CC(O)CON=C2c3ccccc3-c3ccccc32)S(C)(=O)=O)cc1 (stereo not drawn)	54*	-6	9	4	33	-11
Clc1ccc(C(c2cccs2)N2CCNCC2)cc1 (stereo not drawn)	/	/	6	/	/	6
COn1c2c(c3c4no[n+]([O-])c4ccc31)CCCC2	31	-11	-2	8	-20	-9
O=C(Nc1cccnc1)c1cc2c(s1)-c1ccccc1OC2	15	37	6	15	31	11
O=c1c2c([N+](=O)[O-])cc([N+](=O)[O-])cc2sn1Cc1ccccc1	35	54*	32	5	71*	28
COc1cc(C(=O)OC(C)CN2C(C)CCCC2C)cc(OC)c1OC (stereo not drawn)	-12	8	1	-3	-25	-19
Cc1cccc(NC(=O)CCCCC(=O)Nc2cccc(C)c2)c1	11	-7	0	/	-23	-15
CN(C(=O)COC(=O)c1cc2ccccc2oc1=O)C1CCCCC1	28*	-10	1	/	-20	12
Cc1cccc(OCC(=O)Nc2nc3ccc([N+](=O)[O-])cc3s2)c1	41*	-8	5	7	27	13
O=C(COC(=O)c1cc(=O)[nH]c2ccccc12)NCc1cccs1	25	-11	1	-2	-6	-15
COc1cc([N+](=O)[O-])ccc1NC(=O)CCCOc1cccc(C)c1	17	-13	1	25	-20	106*
COc1ccc(/C=N/NC(=O)Cc2n[nH]c(=O)[nH]c2=O)cc1	18	-5	8	-7	-6	-13
CCN1C(=O)c2cccc3c(S(=O)(=O)N(C(C)=O)c4ccc(OC(C)=O)cc4)ccc1c23	10	-12	21	/	-13	49*
Cc1ccc(SCC(=O)N(Cc2nc(-c3ccccc3)no2)C(C)C)cc1	63	46*	6	11	35	21
CC(=O)Nc1ccc(NC(=O)c2ccc(COc3ccccc3Br)o2)cc1	/	/	4	15	/	11
CN(C)CCN1C(=O)C(O)=C(C(=O)c2cc3ccccc3o2)C1c1ccccn1 (stereo not drawn)	49*	8	/	15	-7	/
SMILES	OX1R antag-1	CHO parental Ca	TAAR1 ag	GPR7 antag	OX1R antag-2	TAAR1 antagonist
Cc1cccc(S(=O)(=O)N[C@@H]2CC[C@@H](CCNS(=O)(=O)c3ccccc3F)O[C@@H]2CO)c1	/	/	1	/	/	-17
Fc1ccc(Nc2nnc(C(F)(F)F)s2)cc1Cl	56*	40*	1	3	22	-10
O=C(OCC(=O)N1CCOCC1)c1ccc2ccccc2c1O	15	-12	14	/	-22	-7
S=C(NCc1ccccc1)N1CCN(c2cccc(Cl)c2)CC1	27	13	6	32*	20	12
O=C(CNCC1(N2CCOCC2)CCCCC1)Nc1ccc(Cl)cc1	9	-25	9	-11	-16	9
CCN(CC)CCn1c2c(c(SCC(=O)Nc3ccc(F)c(F)c3)nc1=O)CCC2	20	-13	1	/	-11	-9
COc1ccc(NS(=O)(=O)c2cccc(-c3n[nH]c(=S)n3Cc3ccccc3)c2)cc1	8	-8	7	-7	-21	11
O=C(Nc1ccc(Br)cc1)c1cccc(N2C(=O)C3C4CCC(C4)C3C2=O)c1 (stereo not drawn)	19	-8	22	-13	-11	49*
COc1ccc(CCNc2ncnc3c2oc2ccccc23)cc1OC	78*	79*	12	37*	60*	61*
COc1cc(NC(=S)NC(=O)c2ccccc2F)ccc1NC(=O)c1cccs1	13	-17	5	-10	-38	-13
COc1cc(CNCCc2ccccc2)ccc1OCC(=O)NC(C)(C)C	10	-12	67*	-11	-39	-1
O=C(NNC(=S)NCc1ccccc1)c1cccc([N+](=O)[O-])c1	24	-1	1	-4	-7	-25
Cc1cccc(NC(=O)CCc2ccc(C)o2)c1	36	-1	2	-6	-32	-23
O=C(Nc1ccccc1)N(Cc1ccccc1)C1=NCCS1	12	-8	40*	0	-2	5
O=C(CS(=O)c1ccccc1[N+](=O)[O-])Oc1ccc(Br)cc1 (stereo not drawn)	94	-22	3	-15	-14	9
CCOCCCNC(=O)/C(C#N)=C/c1cc(OC)c(O)c([N+](=O)[O-])c1	42*	12	2	11	-9	-23
Cc1ccccc1NC(=O)c1cccc(N2C(=O)C3C4CC(C(Br)C4Br)C3C2=O)c1 (stereo not drawn)	/	/	41*	18	/	73*
COc1cccc(NC(=O)CNC(C)CCC(C)C)c1 (stereo not drawn)	14	-7	38*	-7	-3	4
O=C(COC(=O)c1n[nH]c2ccccc12)Nc1ccc(S(=O)(=O)N2CCCC2)cc1	35	18	26	17*	29	45
COC(=O)c1ccc(/C=C(\C#N)c2ccccn2)cc1	45	-12	15	2	-23	4
CCOc1cc(/C=N/Nc2nnc(C)n2N)ccc1O	61*	-6	4	-10	-15	-13
Cc1csc(C(=O)NCC(=O)NNC(=O)c2cccc(Cl)c2)c1	-10	-3	1	-8	-1	-15
CCOC(=O)C1(Cc2ccccc2)CCN(Cc2cn(CC(=O)OC)c3ccccc23)CC1	7	-3	4	32*	-25	2
Nc1ccc2c(c1)C(=O)c1cc([N+](=O)[O-])ccc1-2	/	/	-1	/	/	-4
Cc1cccc(C=Nc2ccc3c4c(cccc24)CC3)c1O	17	39*	7	-5	54*	0

High-throughput results (PubChem)
